Our source for the ED50, Activity and IC50 values is ChEMBL document CHEMBL1123808, “Synthesis of two glucagon antagonists: receptor binding, adenylate cyclase, and effects on blood plasma glucose levels” (J Med Chem, 1987).

The species named for assay [1] is Rattus norvegicus. Nature of the assay: Binding affinity against glucagon receptor was determined in rat by using adenylate cyclase assay. The class given is functional.
For assay [2], the system named is Rattus norvegicus. Put plainly: Compound tested for the increase in blood glucose level in rats at a dose of 1 ug/kg in 10 min. In kind it is functional, organism-based. Put shortly:
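Male Wistar rats (250-400 g), fed ad libitum, under pentobarbital (70 mg/kg) at 36-37 °C. Peptide given as a femoral-vein bolus in 0.5 mL NaCl 145 mM/Na2CO3 2 mM/0.25% BSA. Plasma glucose from femoral-artery samples at 0, 2, 5, 10, 20, 30, 40, 50 min, expressed as change from each rat's basal level. Buffer-only controls run. n = 4-6.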

For assay [3], the species on record is Rattus norvegicus. Nature of the assay: Ability to displace [125I]glucagon was determined. The class given is functional. The procedure, abridged:
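Rat liver plasma membranes (male Sprague-Dawley; 50 μg protein/0.5 mL) in Tris-HCl 25 mM pH 7.5 with 1% BSA, incubated with [125I]glucagon (100 000 cpm, 25 fmol) and unlabelled peptide at various concentrations for 10 min at 30 °C. Then iced, filtered and washed, and filter radioactivity counted. Nonspecific binding taken with 1 μM unlabelled glucagon. Triplicates, repeated two or three times. IC50 from displacement curves.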

Assay [4] is filed under the species Rattus norvegicus. Nature of the assay: Compound tested for the inhibition of glucagon-mediated hyperglycemia in rats. In kind it is functional. On the set-up: scale not given: the % may be the effect or the level left. Put shortly: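 Normal male Wistar rats under pentobarbital, femoral vein and artery catheterised. At time 0, glucagon 1 μg/kg and an excess of analogue were given together in the same 0.5 mL buffer bolus. Plasma glucose followed over 50 min as change from basal. Mean of 4-6 animals.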

The IC50 is the concentration at which inhibition is half-maximal.

GLUCAGON [listing 1 of 2 here] gave an ED50 in assay [1] of 9.6 nM. In addition, the Activity in assay [2] is 95.1 mg/dL.

In assay [3], GLUCAGON [listing 2 of 2 here] had an IC50 of 6.7 nM.

On to `CSCC[C@H](NC(=O)[C@H](CC(C)C)NC(=O)[C@H](Cc1c[nH]c2ccccc12)NC(=O)[C@H](CCC(N)=O)NC(=O)[C@@H](NC(=O)[C@H](Cc1ccccc1)NC(=O)[C@H](CCC(=O)O)NC(=O)[C@H](CCC(N)=O)NC(=O)[C@H](C)NC(=O)[C@H](CCCCN)NC(=O)[C@H](CCCCN)NC(=O)[C@H](CO)NC(=O)[C@H](CC(=O)O)NC(=O)[C@H](CC(C)C)NC(=O)[C@H](Cc1ccc(O)cc1)NC(=O)[C@H](CCCNC(=N)N)NC(=O)[C@H](CO)NC(=O)[C@H](Cc1cc(I)c(O)c(I)c1)NC(=O)[C@H](CC(=O)O)NC(=O)[C@H](CO)NC(=O)[C@@H](NC(=O)[C@H](Cc1ccccc1)NC(=O)[C@H](Cc1ccc(O)cc1)NC(=O)[C@@H](Cc1ccccc1)NC(=O)[C@H](CCC(N)=O)NC(=O)[C@H](CO)NC(=O)[C@@H](N)Cc1c[nH]cn1)[C@@H](C)O)C(C)C)C(=O)N[C@@H](CC(N)=O)C(=O)N[C@H](C(=O)O)[C@@H](C)O` [listing 1 of 2 here], for which the Activity in assay [4] was determined as 50%.

In assay [3], `CSCC[C@H](NC(=O)[C@H](CC(C)C)NC(=O)[C@H](Cc1c[nH]c2ccccc12)NC(=O)[C@H](CCC(N)=O)NC(=O)[C@@H](NC(=O)[C@H](Cc1ccccc1)NC(=O)[C@H](CCC(=O)O)NC(=O)[C@H](CCC(N)=O)NC(=O)[C@H](C)NC(=O)[C@H](CCCCN)NC(=O)[C@H](CCCCN)NC(=O)[C@H](CO)NC(=O)[C@H](CC(=O)O)NC(=O)[C@H](CC(C)C)NC(=O)[C@H](Cc1ccc(O)cc1)NC(=O)[C@H](CCCNC(=N)N)NC(=O)[C@H](CO)NC(=O)[C@H](Cc1cc(I)c(O)c(I)c1)NC(=O)[C@H](CC(=O)O)NC(=O)[C@H](CO)NC(=O)[C@@H](NC(=O)[C@H](Cc1ccccc1)NC(=O)[C@H](Cc1ccc(O)cc1)NC(=O)[C@@H](Cc1ccccc1)NC(=O)[C@H](CCC(N)=O)NC(=O)[C@H](CO)NC(=O)[C@@H](N)Cc1c[nH]cn1)[C@@H](C)O)C(C)C)C(=O)N[C@@H](CC(N)=O)C(=O)N[C@H](C(=O)O)[C@@H](C)O` [listing 2 of 2 here] yielded an IC50 of 13 nM.
